Bioassay records (PubChem BioAssay)
Shown are actives, neighbours in structure and some others; about 1.6% of the full set was active somewhere.
DAGLB inh – diacylglycerol lipase beta (human) inhibition; Q8NCG7; HEK293T DAGLB membrane lysate, EnzChek fluorogenic substrate; inhibition, % at 5.17 µM; 340,000 compounds, 0.059% hits; in the data active = inhibition above about 34%
ABHD4 inh – inhibits mouse alpha/beta hydrolase domain 4; Q8VD66; purified mABHD4, FP-Rh probe fluorescence polarization; inhibition, % at 8.92 µM; 370,000 compounds, 0.54% hits;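 active = inhibition exceeding the mean over every tested compound plus 3 SD, cut at about 30% in these data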
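Test system: mABHD4 protein | Buffer or medium: HEPES pH 7.0 buffer, 150 mM NaCl, 0.01% Pluronic F-127 | Probe or stimulus: FP-Rh fluorescent activity-based probe, added after compound pre-incubation | Timing: Pre-incubation 45 min, probe exposure 60 min, at 25 °C | Technique: Fluorescence polarization, excitation 525 nm, emission 598 nm, BODIPY TMR filters | Repeats: Single well per compound (singlicate)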
TCR-CD3 inh – blocks the human TCR-CD3 interaction | TAMRA-labeled TCR probe fluorescence, biochemical | inhibition, % at 9.4 µM | 360,000 compounds, 0.37% hits | AID 651800;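 also: recombinant mutant TCR 2C K166C tagged with TAMRA read by polarization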
SIAE primary – blocks human sialic acid acetylesterase | Q9HAT2 | 370,000 compounds, 0.69% hits | SIAE FP-Rh probe binding, fluorescence polarization | inhibition, % at 9.66 µM;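 active = inhibition above a cutoff: mean of compounds within the control limits plus 3 SD of those, cut at about 17% in these data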
HTRA1 inhibitor – HTRA1 (human) protease inhibition; 340,000 compounds, 0.5% hits; inhibition, % at 5.96 µM; Q92743; recombinant HTRA1, FP-rhodamine activity-based probe, fluorescence polarization; in the data active = inhibition above about 36%
Target sequence (Q92743 whole entry, looked up): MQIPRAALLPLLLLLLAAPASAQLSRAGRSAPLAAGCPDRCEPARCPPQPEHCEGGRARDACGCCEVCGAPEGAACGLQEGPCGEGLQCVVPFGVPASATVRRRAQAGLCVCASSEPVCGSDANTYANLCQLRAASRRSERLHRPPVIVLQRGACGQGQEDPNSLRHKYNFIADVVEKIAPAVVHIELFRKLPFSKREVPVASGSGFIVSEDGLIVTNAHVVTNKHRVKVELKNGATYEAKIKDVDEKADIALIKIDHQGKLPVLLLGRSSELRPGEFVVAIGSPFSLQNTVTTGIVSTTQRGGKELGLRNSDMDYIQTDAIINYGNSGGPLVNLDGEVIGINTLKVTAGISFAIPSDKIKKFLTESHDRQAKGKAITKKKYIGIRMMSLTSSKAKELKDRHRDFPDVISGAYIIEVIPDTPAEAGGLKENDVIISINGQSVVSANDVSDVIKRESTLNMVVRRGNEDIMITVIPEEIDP
HTRA1 inh conf – confirmation of human HTRA1 inhibitors; shares compounds with HTRA1 inhibitor; recombinant HTRA1, FP-rhodamine activity-based probe, fluorescence polarization; inhibition, % at 5.96 µM; 1,600 compounds, 66% hits; AID 540248;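 active = mean inhibition over three repeats above a set limit taken from the earlier primary screen, cut at about 37% in these data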;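 also: inhibitors block probe binding so polarization drops and inhibition rises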
BSA TAMRA ctr – interferes with TAMRA-BSA probe, flagging TCR-CD3 hits | inhibition, % at 9.4 µM | 1,200 compounds, 10% hits | AID 652035 | TAMRA-labeled BSA probe fluorescence counterscreen | shares compounds with TCR-CD3 inh; in the data active = inhibition above about 23%
TCR-CD3 conf – confirmation of human TCR-CD3 interaction inhibitors. shares compounds with TCR-CD3 inh. 1,200 compounds, 48% hits. TAMRA-labeled TCR probe fluorescence binding assay. inhibition, % at 9.4 µM. AID 652036
mABHD4 conf – confirmation of mouse ABHD4 inhibitors. shares compounds with ABHD4 inh. purified mABHD4, FP-Rh probe fluorescence polarization. inhibition, % at 8.92 µM. 1,800 compounds, 55% hits. AID 720658;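 active = mean inhibition across replicates above the hit cutoff set in the primary screen, cut at about 30% in these data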
SIAE confirm – confirmation of human SIAE inhibitors | 2,300 compounds, 13% hits | shares compounds with SIAE primary | AID 1117263 | SIAE FP-Rh activity-based probe, fluorescence polarization | inhibition, % at 9.66 µM;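 active = mean inhibition of the replicates above the hit cutoff set in the primary screen, cut at about 17% in these data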;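 also: inhibitors lower polarization as more probe stays unbound to SIAE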
Large screens that a line does not name were inactive (follow-up assays come after a bar, where shown). Rule as the data show it, unless noted: active = inhibition above about 19%; inactive = the rest.

CCCCC(=O)NC(c1ccc(N(CC)CC)cc1)c1ccc2cccnc2c1O (stereo not drawn)	SIAE primary 17.7, HTRA1 inhibitor 59.8 | HTRA1 inh conf 66.4 | SIAE confirm inactive
CCCCCCn1c(=O)[nH]c2nc3cc(N)c(C)cc3nc2c1=O	ABHD4 inh 49.3, SIAE primary 17.7, HTRA1 inhibitor 64.2 | HTRA1 inh conf inactive | mABHD4 conf 39.0 | SIAE confirm inactive
C[C@H]1O[C@@H](n2c3ccc(Cl)cc3c3ccc4c5cc(Cl)ccc5[nH]c4c32)[C@H](O)[C@H](O)[C@H]1O	none (no result: DAGLB inh, TCR-CD3 inh, HTRA1 inhibitor)
NC(=O)/C(N=Nc1ccccc1)=N/Nc1ccccc1	none
CC(=O)NC(c1ccc(Cl)cc1Cl)c1ccc2cccnc2c1O (stereo not drawn)	SIAE primary 19.6, HTRA1 inhibitor 72.9 | HTRA1 inh conf 67.0 | SIAE confirm inactive
Cc1ccc(NCC(=O)c2ccccc2)cc1Cl	none
C=CCN1[C@H](C)COc2cccc(N3CCCC3)c2S1(=O)=O	none (no result: DAGLB inh, TCR-CD3 inh, HTRA1 inhibitor)
Cc1ccccc1C(=O)Nc1cccc(C(=O)N/N=C/c2cc(Cl)cc([N+](=O)[O-])c2O)c1	ABHD4 inh 36.6, TCR-CD3 inh 45.4, SIAE primary 27.9, HTRA1 inhibitor 41.9 | HTRA1 inh conf 49.9 | BSA TAMRA ctr inactive | TCR-CD3 conf 55.7 | mABHD4 conf 48.8 | SIAE confirm inactive
O=C(N[C@@H](Cc1cccnc1)C(=O)N1CCC[C@H]1C(=O)NCCc1ccccc1Cl)c1cccs1	none (no result: DAGLB inh, HTRA1 inhibitor)
O=C1C=C(O)c2c(O)cc(O)c(O)c2C1=O	ABHD4 inh 84.0, TCR-CD3 inh 63.5, SIAE primary 50.6, HTRA1 inhibitor 77.8 | HTRA1 inh conf 55.9 | BSA TAMRA ctr inactive | TCR-CD3 conf 64.2 | mABHD4 conf 56.9 | SIAE confirm inactive
O=C(O)/C=C\C(=O)Nc1ccc(N2CCN(c3ccc(Cl)cc3)CC2)cc1	ABHD4 inh 33.1, TCR-CD3 inh 21.2, SIAE primary 27.6, HTRA1 inhibitor 43.7 | HTRA1 inh conf inactive | BSA TAMRA ctr inactive | TCR-CD3 conf inactive | mABHD4 conf inactive | SIAE confirm inactive
S=C1NCCOc2ccccc21	none (no result: DAGLB inh, HTRA1 inhibitor)
CCOC(=O)c1nc(Nc2ccc(Nc3ccccc3)cc2)c2ccccc2n1	SIAE primary 22.3, HTRA1 inhibitor 45.6 | HTRA1 inh conf 59.8 | SIAE confirm inactive
CNc1ccccc(-c2ccc3ccccc3n2)c1=O	ABHD4 inh 36.1, SIAE primary 20.6, HTRA1 inhibitor 38.5 | HTRA1 inh conf inactive | mABHD4 conf inactive | SIAE confirm inactive
O=C1C=CC2=C3c4cc(O)c(O)cc4CC3(O)COC2=C1O (stereo not drawn)	TCR-CD3 inh 88.3, SIAE primary 27.9, HTRA1 inhibitor 44.7 | HTRA1 inh conf 43.6 | BSA TAMRA ctr inactive | TCR-CD3 conf 93.0 | SIAE confirm inactive
CCCCNC(=O)NCCCN1CCN(c2ccc(F)cc2)CC1	none (no result: DAGLB inh, TCR-CD3 inh, HTRA1 inhibitor)
Cc1cc(Oc2cccnc2)ccc1NC(=O)CCc1c[nH]c2ccccc12	none (no result: DAGLB inh, HTRA1 inhibitor)
COC(=O)c1ccccc1-c1c2ccc(=N)cc-2oc2cc(N)ccc12	ABHD4 inh active, TCR-CD3 inh active, SIAE primary active, HTRA1 inhibitor 135.8 | HTRA1 inh conf 142.2 | BSA TAMRA ctr active | TCR-CD3 conf active | mABHD4 conf 182.9 | SIAE confirm active
CCOc1cc(/C=N/N=C2/NC(=O)C(CC(=O)O)S2)ccc1OCc1ccc(Cl)cc1 (stereo not drawn)	none
O=C(O)/C=C\C(=O)Nc1ccc(N2CCN(c3ccc(F)cc3)CC2)cc1	ABHD4 inh 43.7, TCR-CD3 inh 27.9, SIAE primary 32.9, HTRA1 inhibitor 42.9 | HTRA1 inh conf inactive | BSA TAMRA ctr inactive | TCR-CD3 conf inactive | mABHD4 conf inactive | SIAE confirm inactive
COC1=CC(C)C2CC3OC(O)CC4C(C)=C(OC)C(=O)C(C2(C)C1=O)C34C (stereo not drawn)	none (no result: DAGLB inh, HTRA1 inhibitor)
Nc1[nH]c(C(=O)c2ccccc2)c(-c2ccc(F)cc2)c1C(=O)c1c[nH]c2ccccc12	none (no result: DAGLB inh, HTRA1 inhibitor)
O=C(O)/C=C\C(=O)Nc1ccc(N2CCN(c3ccc(Cl)c(Cl)c3)CC2)cc1	ABHD4 inh 39.1, TCR-CD3 inh 30.1, SIAE primary 26.6, HTRA1 inhibitor 56.8 | HTRA1 inh conf inactive | BSA TAMRA ctr inactive | TCR-CD3 conf inactive | mABHD4 conf inactive | SIAE confirm inactive
O=C(O)/C=C\C(=O)Nc1ccc(N2CCN(c3cccc(Cl)c3)CC2)cc1	ABHD4 inh 41.7, TCR-CD3 inh 21.0, SIAE primary 25.5, HTRA1 inhibitor 52.2 | HTRA1 inh conf 40.2 | BSA TAMRA ctr inactive | TCR-CD3 conf inactive | mABHD4 conf inactive | SIAE confirm inactive
CC(=O)c1c(C)[nH]c(C(=O)OCC(=O)NNC(=O)c2ccc([N+](=O)[O-])cc2)c1C	none
CNc1ccc2c3c(cccc13)C(=O)N(C)C2=O	ABHD4 inh 102.6, TCR-CD3 inh 83.5, SIAE primary 69.7, HTRA1 inhibitor 83.7 | HTRA1 inh conf 74.7 | BSA TAMRA ctr 138.1 | TCR-CD3 conf 103.8 | mABHD4 conf 118.9 | SIAE confirm 66.1
O=C(c1ccc([N+](=O)[O-])cc1)N1CCSC1c1ccccc1 (stereo not drawn)	none
CC(C)C(=O)NC(c1cccc([N+](=O)[O-])c1)c1ccc2cccnc2c1O (stereo not drawn)	SIAE primary 22.5, HTRA1 inhibitor 44.1 | HTRA1 inh conf 46.1 | SIAE confirm inactive
CC(=O)NC(c1ccc2ccccc2c1)c1ccc2cccnc2c1O (stereo not drawn)	SIAE primary 27.3, HTRA1 inhibitor 51.7 | HTRA1 inh conf 67.7 | SIAE confirm 26.6
COc1ccc2nc3cc(Cl)ccc3c(Nc3cc(C(C)C)c(O)cc3C)c2c1	ABHD4 inh 39.6, SIAE primary 29.4, HTRA1 inhibitor 37.8 | HTRA1 inh conf inactive | mABHD4 conf 50.6 | SIAE confirm inactive
O=C(/C=C/c1ccc(O)c(O)c1)c1ccc(S(=O)(=O)N2CCCCCC2)cc1	SIAE primary 44.9, HTRA1 inhibitor 54.5 | HTRA1 inh conf 55.9 | SIAE confirm inactive
CCN1/C(=C/C=C/c2oc3ccc(-c4ccccc4)cc3[n+]2CC)Oc2ccc(-c3ccccc3)cc21	ABHD4 inh 71.6, TCR-CD3 inh 104.7, SIAE primary 68.0, HTRA1 inhibitor 113.9 | HTRA1 inh conf 108.3 | BSA TAMRA ctr 152.1 | TCR-CD3 conf 57.6 | mABHD4 conf 89.0 | SIAE confirm inactive
